# Columns and labels:
# [1] = system: Human immunodeficiency virus 1; test: Cytotoxicity (C) and percentage of dead cells at 100 uM concentration.; type: functional
# Outline: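 CEM lymphocytes (RPMI-1640, 10% FCS) plated in triplicate and infected with cell-free HIV-1 NL4-3; virus removed after 2 h, drug at 100 µM added in DMSO in fresh medium for 72 h. Viability by MTT (7.5 mg/mL stock), 4 h at […], formazan dissolved in SDS/HCl, absorbance at 570 nm; value given as percentage of dead cells.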
# [2] = system: Human immunodeficiency virus 1; test: Reduction of viral load in the cell supernatant.; type: functional, organism-based
# [3] = system: Human immunodeficiency virus 1; test: Ex vivo activity against residual viruses (% of nontreated infected cells) in cell supernatant at 100 uM concentration.; type: functional
# [4] = system: Human immunodeficiency virus 1; test: Inhibitory concentration against HIV-1 required for 50% reduction of viral load in the cell supernatant; Not reached.; type: functional, organism-based
Compound,Cytotoxicity [1],IC50 [2],RV [3],NR [4]
O=C(O)c1ccc2ccc(/C=C/c3ccc(F)c(F)c3)nc2c1O,91%,30 µM,2%,
O=C(O)c1ccc2ccc(/C=C/c3ccccc3)nc2c1O,100%,,0%,
O=C(O)c1ccc2ccc(/C=C/c3ccc(O)cc3)nc2c1O,50%,95 µM,26%,
O=C(O)c1ccc2ccc(/C=C/c3ccsc3)nc2c1O,68%,,0%,
O=C(O)c1cccc2nc(/C=C/c3ccc(O)c(O)c3)ccc12,0%,50 µM,5%,
O=C(O)c1cc(C(=O)O)c2ccc(/C=C/c3ccc(O)c(O)c3)nc2c1,0%,15 µM,5%,
O=C(O)c1ccc2ccc(/C=C/c3cc(O)cc(O)c3)nc2c1O,17%,,55%,Not reached
O=C(O)c1ccc2ccc(/C=C/c3cc(O)c(O)c(I)c3)nc2c1O,42%,6.8 µM,3%,
Nc1ccc(/C=C/c2ccc3ccc(C(=O)O)c(O)c3n2)cc1,40%,50 µM,8%,
O=C(O)c1ccc2ccc(/C=C/c3ccco3)nc2c1O,0%,,70%,Not reached
O=C(O)c1ccc2ccc(/C=C/c3ccc(O)cc3O)nc2c1O,26%,80 µM,42%,
COc1cc(/C=C/c2ccc3ccc(C(=O)O)c(O)c3n2)cc(OC)c1O,17%,9 µM,0%,
O=C(O)c1ccc2ccc(/C=C/c3ccc4c(c3)OCO4)nc2c1O,40%,10 µM,4%,
COc1cc(/C=C/c2ccc3ccc(C(=O)O)c(O)c3n2)ccc1O,48%,3 µM,12%,
O=C(O)c1ccc2ccc(/C=C/c3ccc(CO)cc3)nc2c1O,17%,110 µM,55%,
CC(=O)Nc1ccc(/C=C/c2ccc3ccc(C(=O)O)c(O)c3n2)cc1,88%,,0%,
O=C(O)c1ccc2nc(/C=C/c3ccc(O)c(O)c3)ccc2c1,0%,20 µM,4%,
COc1cc(/C=C/c2ccc3ccc(C(=O)O)c(O)c3n2)cc(O)c1O,14%,12 µM,6%,
O=C(O)c1ccc2ccc(/C=C/c3ccc([N+](=O)[O-])cc3)nc2c1O,74%,,6%,
O=C(O)c1ccc2ccc(/C=C/c3cc(Br)c(O)c(Br)c3)nc2c1O,8%,30 µM,13%,
Oc1ccc(/C=C/c2ccc3cccc(O)c3n2)cc1O,78%,,1%,
COc1cc(/C=C/c2ccc3ccc(C(=O)O)cc3n2)ccc1O,30%,20 µM,17%,
O=C(O)c1cccc2ccc(/C=C/c3ccc(O)c(O)c3)nc12,0%,12 µM,0%,
O=C(O)c1ccc2ccc(/C=C/c3cc(O)c(O)c(O)c3)nc2c1O,90%,,0%,
O=C(O)c1ccc2ccc(/C=C/c3cccnc3)nc2c1O,74%,,74%,Not reached
O=C(O)c1ccc2ccc(/C=C/c3ccc(O)c(O)c3)nc2c1O,70%,1.3 µM,0%,
O=C(O)c1cc(/C=C/c2ccc3ccc(C(=O)O)c(O)c3n2)ccc1O,0%,80 µM,24%,
O=C(O)c1ccc2ccc(/C=C/c3cc(O)cc(/C=C/c4ccc5ccc(C(=O)O)c(O)c5n4)c3)nc2c1O,0%,,100%,Not reached
COc1ccc(/C=C/c2ccc3ccc(C(=O)O)c(O)c3n2)cc1O,57%,54 µM,0%,
